Test [1] in a line: thallium flux activation in parental CHO cells, counter-screen for KCNQ1 potentiator project (AID 493006;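 active means duplicate-averaged activation above buffer control mean plus 5 SD of those controls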). Conditions: parental CHO-K1 cells, FluxOR thallium flux, at 10 µM; stronger effect = higher value. Summed up: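 Assay system: Untransfected host CHO-K1 cells with FluxOR thallium dye | Probe or stimulus: Potassium/thallium depolarization pulse | Schedule: Overnight 37 °C plating, 90 min RT dye, 20 min compound | Detection: Kinetic thallium-flux fluorescence | Read-out: Max-minus-min fluorescence over baseline, percent of buffer-to-R-L3 span | Benchmarks: Low control buffer, high control R-L3 activator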
(A counterscreen serves to expose hits that act by an unwanted route or on another target.)

The target of test [2] is Potassium voltage-gated channel subfamily KQT member 1 (Homo sapiens) (UniProt P51787). Briefly: KCNQ1 potassium channel potentiators, confirmation, FluxOR thallium flux, CHO cells, duplicates (AID 493007).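 On outcome: cells depolarized by a potassium plus thallium sulfate stimulus after compound.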 As to conditions: KCNQ1 cell line, FluxOR thallium flux fluorescence, at 10 µM; stronger effect = higher value, % of reference activator effect, buffer zero. Summed up:
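Material: KCNQ1-expressing CHO cell line; Incubation: FluxOR dye loading 90 min, compound exposure 20 min, room temperature; Detection: FluxOR Tl+ flux fluorescence, 10 s baseline plus 110 s recording; Read-out: percent activation between buffer and R-L3 responses; Control set: buffer-only wells as 0% and R-L3 activator as 100%; Replication: duplicate wells per compound.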

Test [3] addresses Potassium voltage-gated channel subfamily KQT member 2 (Rattus norvegicus) (UniProt O88943). Briefly: rat KCNQ2 channel potentiation, selectivity assay for KCNQ1 potentiator project, KCNQ2-CHO-K1 cells (AID 493009;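 active means mean duplicate potentiation above the buffer control mean plus 5 SD of buffer wells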;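 further: assay conditions were tuned for KCNQ1 rather than KCNQ2 modulators; signal is max minus min fluorescence divided by baseline after thallium stimulus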). Conditions: FluxOR thallium flux fluorescence, at 10 µM; stronger effect = higher value, scaled: buffer 0, activator control 100.
The target of test [4] is Potassium voltage-gated channel subfamily KQT member 1 (Homo sapiens) (UniProt P51787). Briefly: KCNQ1 channel current potentiators, confirmation, orthogonal assay for KCNQ1 potentiator project, IonWorks patch clamp, KCNQ1-CHO cells (AID 493184;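 active means current rise at least 3 SD above the untreated control mean in each of two repeat wells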;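 on current potentiation: percent change of the same well's current before compound addition so 0% = no change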). Conditions: automated patch clamp current, at 10 µM; stronger effect = higher value. Summed up:
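assay system = KCNQ1-expressing CHO cells | medium = external bath solution at pH 7.4 | probe or stimulus = 2,000 ms depolarization, -90 to +40 mV | compound dosing = 10 µM final, single point | measured by = automated voltage clamp, amphotericin B perforated patch | measure = percent current increase versus pre-compound level | replication = duplicates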

Activity calls are given as the source filed them.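 How the source made its calls, unless noted: active means potentiation averaged over duplicate wells exceeding buffer-only control mean by more than 3 SD; inactive means the rest.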

Chain of Potassium voltage-gated channel subfamily KQT member 1 (Homo sapiens) (P51787 whole entry, looked up): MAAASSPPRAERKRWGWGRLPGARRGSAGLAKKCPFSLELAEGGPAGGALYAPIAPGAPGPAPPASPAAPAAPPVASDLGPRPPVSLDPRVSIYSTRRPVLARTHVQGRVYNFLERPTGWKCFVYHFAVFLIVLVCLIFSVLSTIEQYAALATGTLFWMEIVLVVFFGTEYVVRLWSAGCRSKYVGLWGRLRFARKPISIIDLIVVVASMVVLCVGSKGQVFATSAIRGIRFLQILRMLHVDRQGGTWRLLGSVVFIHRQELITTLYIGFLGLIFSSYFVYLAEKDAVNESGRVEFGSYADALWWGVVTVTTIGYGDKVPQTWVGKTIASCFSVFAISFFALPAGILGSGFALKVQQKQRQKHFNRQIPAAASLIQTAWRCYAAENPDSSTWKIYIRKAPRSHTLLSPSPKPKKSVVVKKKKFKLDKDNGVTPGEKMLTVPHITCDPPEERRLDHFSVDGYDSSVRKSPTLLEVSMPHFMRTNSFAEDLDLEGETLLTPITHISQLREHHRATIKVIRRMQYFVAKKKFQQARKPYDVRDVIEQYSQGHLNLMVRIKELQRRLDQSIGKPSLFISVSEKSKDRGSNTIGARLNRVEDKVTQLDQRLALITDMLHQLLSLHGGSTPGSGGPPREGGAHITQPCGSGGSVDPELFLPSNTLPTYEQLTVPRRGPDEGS
Chain of Potassium voltage-gated channel subfamily KQT member 2 (Rattus norvegicus) (O88943 whole entry, looked up): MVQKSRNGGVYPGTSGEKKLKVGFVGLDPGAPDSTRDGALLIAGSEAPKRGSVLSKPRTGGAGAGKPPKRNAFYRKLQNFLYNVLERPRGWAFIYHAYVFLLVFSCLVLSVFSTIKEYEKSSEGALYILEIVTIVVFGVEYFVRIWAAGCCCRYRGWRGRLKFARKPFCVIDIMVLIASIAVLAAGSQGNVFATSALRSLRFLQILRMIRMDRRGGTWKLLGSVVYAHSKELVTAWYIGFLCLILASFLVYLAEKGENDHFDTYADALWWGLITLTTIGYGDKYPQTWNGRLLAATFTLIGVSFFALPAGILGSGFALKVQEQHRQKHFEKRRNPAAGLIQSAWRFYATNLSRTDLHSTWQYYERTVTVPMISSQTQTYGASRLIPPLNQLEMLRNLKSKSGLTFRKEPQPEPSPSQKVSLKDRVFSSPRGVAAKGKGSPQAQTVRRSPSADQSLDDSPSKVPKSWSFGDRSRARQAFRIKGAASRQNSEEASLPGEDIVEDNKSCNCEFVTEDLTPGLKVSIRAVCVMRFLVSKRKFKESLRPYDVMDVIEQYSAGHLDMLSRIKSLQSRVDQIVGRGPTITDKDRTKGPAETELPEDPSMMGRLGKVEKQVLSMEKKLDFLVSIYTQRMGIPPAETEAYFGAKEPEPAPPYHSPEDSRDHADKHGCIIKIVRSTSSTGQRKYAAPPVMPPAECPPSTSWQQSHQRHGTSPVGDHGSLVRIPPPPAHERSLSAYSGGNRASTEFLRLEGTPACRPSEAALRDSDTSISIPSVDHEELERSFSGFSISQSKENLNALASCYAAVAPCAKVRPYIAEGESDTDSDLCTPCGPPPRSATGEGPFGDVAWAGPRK

As to `O=C(Nc1ccccc1Cl)N1CCN(c2ccccn2)CC1`, the outcome in test [1], in test [2], in test [3] and in test [4] was inactive.
As to `CCNC(=S)/N=C(\N)Nc1nc(C)c2cc(C)ccc2n1`, the result in test [1], in test [2], in test [3] and in test [4] was inactive.
`CCOc1ccc(N=Nc2ccc(O)c3ncccc23)cc1`: the outcome in test [1], in test [3] and in test [4] was inactive. Further, in test [2], the potentiation is 17.5% (active).
Take `O=C(NC(=S)N1CCCc2ccccc21)c1ccccc1`: the result in test [1], in test [2] and in test [4] was inactive. In addition, the potentiation in test [3] was 148% (active).
Take `C=CCN(c1ccccc1)S(=O)(=O)c1cccc(C(=O)Nc2cccc(C)n2)c1`: the activation in test [1] was 290% (active). For the same compound, the results for the potentiation in test [2] and in test [3] were 224% (active) and 358% (active), respectively. The outcome in test [4] was inactive.
For the compound `CCCCCNC(=O)Cn1c(=O)c2c(ncn2CC(C)C)n(Cc2ccccc2)c1=O`, the result in test [1], in test [2], in test [3] and in test [4] was inactive.
For `CCN(CC)c1ccc(NC(=S)NC(=O)c2ccco2)cc1`, the activation in test [1] is 263% (active). For the same compound, the results for the potentiation in test [2] and in test [3] were 104% (active) and 322% (active), respectively. For the same compound, the result in test [4] was inactive.
For `Cc1ccc(SCc2[nH]nc3c2C(c2ccco2)C(C#N)=C(N)O3)cc1` (stereo not given), the result in test [1], in test [2], in test [3] and in test [4] was inactive.
`C=CCn1c(=S)[nH]c2sc3c(c2c1=O)CCCC3`: in test [1], the activation is 294% (active). The potentiation is 97% (active) in test [2] and 294% (active) in test [3]. Further, the outcome in test [4] was inactive.
As for `COC(=O)c1c(NS(=O)(=O)c2ccc3ccccc3c2)sc2c1CCCC2`, the activation in test [1] is 216% (active). The potentiation in test [2] was 60.5% (active); in test [3], 232% (active). Moreover, in test [4], the result was inactive.
Turning to `COc1ccc(Nc2nc(-c3sc(C)nc3C)cs2)c(OC)c1`, the result in test [1], in test [2], in test [3] and in test [4] was inactive.
For the compound `CCOC(=O)Cc1csc(NC(=S)NC(=O)c2ccccc2C)n1`, the activation in test [1] is 201% (active). Further, the potentiation is 45.5% (active) in test [2] and 200% (active) in test [3]. The outcome in test [4] was inactive.
The like results for `Cc1ccc(-c2nc3c(Cl)cc(Cl)cc3c(=O)n2O)cc1` were, in that order, 828% (active), 414% (active), 820% (active) and “inactive”.
Consider `CSc1nc2sc3c(c2c(=S)[nH]1)CC(C)(C)OC3`, for which, in test [1], the activation was 528% (active). For the same compound, the potentiation in test [2] was 298% (active); in test [3], 652% (active). The outcome in test [4] was inactive.
For `NC(=O)c1nsc(C(=O)N(CC(=O)NC2CCCCC2)c2ccc(Cl)cc2)c1N`, the outcome in test [1], in test [2], in test [3] and in test [4] was inactive.
Regarding `C(=N\NC(=Nc1ccccc1)c1ccccn1)/c1ccccn1`, the outcome in test [1], in test [2], in test [3] and in test [4] was inactive.
As to `C=CCn1c(N)c(C(=O)Nc2ccc(C)cc2)sc1=S`, the outcome in test [1], in test [2], in test [3] and in test [4] was inactive.
On to `CCOC(=O)/C(C)=N/NC(=O)c1cccc([N+](=O)[O-])c1`, for which the activation in test [1] is 170% (active). The values for the potentiation in test [2] and in test [3] were 49% (active) and 206% (active), respectively. In addition, the result in test [4] was inactive.
As to `CCc1ccccc1NC(=O)C1CCN(C(=O)N2CCOc3ccccc32)CC1`, the result in test [1], in test [2], in test [3] and in test [4] was inactive.
For the compound `COc1ccc(-c2csc(NC(=S)NC(=O)c3cccs3)n2)cc1OC`, the outcome in test [1] and in test [4] was inactive. The potentiation in test [2] was 40% (active); in test [3] it was 216% (active).
For `O=[N+]([O-])c1cc(CN2CCCC2)ccc1Sc1ccc(Cl)cc1`, the outcome in test [1], in test [2], in test [3] and in test [4] was inactive.
Regarding `CCN(CC)CCCNC(=O)c1[nH]c2ccccc2c1Sc1ccc(Cl)cc1`, the result in test [1] and in test [3] was inactive. Moreover, the potentiation in test [2] was 73% (active). In addition, in test [4], the current potentiation was 29.6% (active).
Turning to `Oc1c(Br)cc(Br)cc1/C=N/c1nc2c(s1)CCCC2`, the activation in test [1] is 186% (active). For the same compound, the potentiation in test [2] was 22% (active). Besides, the outcome in test [3] and in test [4] was inactive.
As for `Cc1ccc(C2=CSC3=NS(=O)(=O)CCN23)cc1`, the result in test [1], in test [2], in test [3] and in test [4] was inactive.
`CC(c1ccccc1C(O)(c1ccccc1)c1ccccc1)N(C)C` (stereo not given): the outcome in test [1], in test [2], in test [3] and in test [4] was inactive.
For `O=C(CCc1ccccc1)Nc1nccs1`, the outcome in test [1], in test [2], in test [3] and in test [4] was inactive.
As for `Cc1cc(/C=N/NC(=O)c2cccs2)c(C)n1-c1ccccc1`, the result in test [1], in test [2], in test [3] and in test [4] was inactive.
Turning to `CC1(N2CCCCC2)CC2(O)C(=[N+]1[O-])CCC/C2=N\O` (stereo not given), the outcome in test [1], in test [2], in test [3] and in test [4] was inactive.
Turning to `C/C(=N/NC(=S)Nc1cccc(C)c1)c1cccc([N+](=O)[O-])c1`, the outcome in test [1], in test [3] and in test [4] was inactive. For the same compound, the potentiation in test [2] was 44.5% (active).
As for `C/C(=N\NC(=S)Nc1cccc(C)c1)c1cc2ccccc2o1`, in test [1], the activation is 159% (active). For the same compound, the potentiation is 60% (active) in test [2] and 172% (active) in test [3]. In addition, the outcome in test [4] was inactive.

(Values after PubChem BioAssay.)
